Compound activity (PubChem)
Rtt109 HAT inh: blocks Candida albicans Rtt109/Vps75 acetyltransferase activity; 330,000 compounds, 0.16% hits; inhibition, % at 34.9 µM; Q5AAJ8; purified Rtt109/Vps75, ThioGlo CoA-SH fluorescence, 4 h;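 active = inhibition of at least 50% in every replicate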
HDAC3 inh: inhibitors of human histone deacetylase 3 | AID 2718 | 320,000 compounds, 0.15% hits | recombinant HDAC3, fluorogenic peptide/trypsin coupled, fluorescence | O15379 | inhibition, % at 8.3 µM; in the data active = inhibition above about 26%, passing the limit was not always enough
UCH37 DUB inh: blocks the human deubiquitinase UCH37; Q9Y5K5; purified proteasome/UCH37, Ub-AMC cleavage fluorescence; inhibition, % (concentration not given with the values); 330,000 compounds, 0.33% hits; AID 588478;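 active = mean inhibition over replicate wells above about 20%, limit read from the data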;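 also: 0% = compound-free wells with enzyme and 100% = wells lacking proteasome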
Target sequence (Q9Y5K5 whole entry, looked up): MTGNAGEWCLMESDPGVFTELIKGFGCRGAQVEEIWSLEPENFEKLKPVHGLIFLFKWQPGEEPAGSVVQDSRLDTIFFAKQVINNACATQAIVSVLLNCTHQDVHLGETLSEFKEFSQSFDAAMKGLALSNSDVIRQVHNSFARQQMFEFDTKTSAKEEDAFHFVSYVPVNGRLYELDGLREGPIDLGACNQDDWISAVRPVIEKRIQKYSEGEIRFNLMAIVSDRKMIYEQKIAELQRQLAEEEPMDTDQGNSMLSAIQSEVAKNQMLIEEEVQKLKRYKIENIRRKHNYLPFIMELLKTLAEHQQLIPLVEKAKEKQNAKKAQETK
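Test system – human UCH37 enzyme supplied as purified proteasome complex · Incubation – 30 min preincubation with enzyme, 25 min cleavage at room temperature · Detection – AMC fluorescence from Ub-AMC cleavage, excitation 355 nm, emission 460 nm · Benchmarks – no-proteasome wells (full inhibition) and compound-free wells (no inhibition)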
FAS TE block: inhibitors of human fatty acid synthase thioesterase domain | P49327 | recombinant FAS-TE, OMFH fluorogenic substrate, fluorescence endpoint | inhibition, % at 15 µM | 360,000 compounds, 0.67% hits;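 active = compounds whose normalised, plate-corrected inhibition of enzyme fluorescence in the single-dose primary screen is 50% or more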;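 also: 0% = DMSO with enzyme and 100% = substrate without enzyme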
ALR inh: blocks human ALR sulfhydryl oxidase activity | P55789 | AID 485317 | 290,000 compounds, 3.8% hits | purified ALR, DTT oxidation, H2O2 HRP-luminol luminescence | inhibition, % (concentration not given with the values);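 active = mean replicate inhibition above about 79%, with every replicate also reaching it, limit read from the data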
M18AAP inhibitor: PfM18AAP enzyme inhibition; recombinant PfM18AAP, H-Glu-NHMec fluorogenic cleavage; inhibition, % at 7.35 µM; 290,000 compounds, 1.2% hits; AID 1822;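 active = inhibition above the campaign mean inhibition over all tested compounds plus 3 SD, cut at about 28% in these data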;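 also: 0% = plate median of test compound wells and 100% = 2 mM ZnCl2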
FAS-TE inh conf: confirmation of human fatty acid synthase thioesterase inhibitors | recombinant FAS-TE, OMFH fluorogenic substrate, fluorescence | shares compounds with FAS TE block | 2,300 compounds, 45% hits | AID 624325 | inhibition, % at 15 µM;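 active = compounds inhibiting the enzyme by at least 50% at 15 µM in any one of the replicates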;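 also: 0% = enzyme with DMSO only and 100% = wells lacking enzyme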
An asterisk follows results filed as active; . = not tested or not shown. An excerpt weighted towards active compounds, which were near 4.6% of everything screened.

SMILES | Rtt109 HAT inh | HDAC3 inh | UCH37 DUB inh | FAS TE block | ALR inh | M18AAP inhibitor | FAS-TE inh conf
N#CNC(=Nc1ccccc1)SCc1ccc(C(=O)O)cc1 | 3 | -1 | 2 | -3 | -3 | -2 | .
Cc1cccc(OCC(=O)NN=Cc2sc(=O)n(Cc3cccc(C(=O)O)c3)c2Cl)c1 | . | . | 9 | . | . | . | .
Cc1cccc([C@@H]2[C@@H]3C(=O)N(Cc4ccccc4)C(=O)[C@@H]3[C@]3(Cc4ccc(Cl)cc4)C(=O)N(c4ccccc4)C(=O)N23)c1 | -6 | 2 | 5 | 93* | . | 7 | 23
Cc1cc(NC(=O)CS(=O)(=O)c2c[nH]c3ccccc23)no1 | -1 | -13 | 5 | -6 | 1 | -3 | .
CN(c1ccccc1)S(=O)(=O)c1ccc(NC(=O)c2nc(S(C)(=O)=O)ncc2Cl)cc1 | 11 | 0 | . | 58* | 8 | -67 | 68*
O=C(COC(=O)c1cc([N+](=O)[O-])ccc1N1CCCC1)Nc1ccccc1OC(F)F | -5 | . | 4 | 56* | . | . | 43*
COc1cc(C=NNC(=O)CCN2CCN(Cc3ccccc3)CC2)cc(OC)c1OC | . | . | 3 | . | . | . | .
COc1cc(C(=O)NN=Cc2sccc2C)cc(OC)c1OC | . | . | 10 | . | . | . | .
CC(/C=C/c1ccccc1)=NNc1nc(-c2ccccc2)cs1 | . | . | -3 | . | . | . | .
CNC(=S)NN=Cc1c2ccccc2c(Cl)c2ccccc12 | . | . | 0 | . | . | . | .
O=C(/C=C/c1cccc([N+](=O)[O-])c1)NCCc1ccc(F)cc1 | -24 | -2 | 3 | 52* | 6 | 0 | 51*
CC(=NOC(=O)c1c(-c2ccccc2Cl)noc1C)c1ccncc1 | . | . | 3 | . | . | . | .
Cc1ccc(NC(=S)N=Nc2c(O)n(C)c3ccc(S(=O)(=O)N4CCOCC4)cc23)cc1 | -13 | . | 11 | 59* | . | 9 | 27
COc1cc(C=Nn2c(-c3n[nH]c4c3CCC4)n[nH]c2=S)cc(OC)c1O | . | . | 2 | . | . | . | .
Cc1ccc([N+](=O)[O-])cc1S(=O)(=O)NCC1COc2ccccc2O1 (stereo unspecified) | 0 | 1 | . | 66* | -2 | -5 | 60*
Cc1ccc(NC(=O)/C(=C\c2ccc([N+](=O)[O-])cc2)NC(=O)c2ccccc2)cc1 | 5 | 5 | 7 | 20 | 2 | -2 | .
CC(=O)N1N=C(c2cccc([N+](=O)[O-])c2)OC1c1ccc(Cl)cc1Cl (stereo unspecified) | 4 | 0 | 4 | 53* | 1 | -4 | 40
Clc1ccc(-c2ccc(C=NNc3cc(N4CCOCC4)nc(N4CCOCC4)n3)o2)cc1 | . | . | -22 | . | . | . | .
COc1ccc(-n2nc(C(=O)NCC(=O)N3CCN(c4cccc(Cl)c4)CC3)c3ccccc3c2=O)c(OC)c1 | -2 | 4 | 0 | 55* | -2 | -7 | 30
CCc1nc2c(OCc3ccc(Cl)cc3)cccn2c1N(C=O)Cc1ccccc1 | . | . | . | 64* | . | . | 71*
CC[C@@]12C(=O)N(c3cccc(Br)c3)C(=O)N1[C@H](c1ccc(F)cc1)[C@@H]1C(=O)N(C3CCCCC3)C(=O)[C@@H]12 | 4 | 12 | 2 | 52* | -13 | . | 24
CCCc1c(C)[nH]c2ccccc2c1=O | -10 | 0 | 5 | -3 | -9 | -4 | .
O=C(NN=Cc1cccnc1)c1ccccc1NS(=O)(=O)c1cccs1 | . | . | 6 | . | . | . | .
Cc1ccc(C=NN2CCN(Cc3cccc4ccccc34)CC2)s1 | . | . | 3 | . | . | . | .
Cc1cccc([C@@H]2[C@@H]3C(=O)N(Cc4ccccc4)C(=O)[C@@H]3[C@]3(Cc4ccccc4)C(=O)N(c4ccc(C(F)(F)F)cc4)C(=O)N23)c1 | -7 | 4 | 0 | 90* | -7 | . | 27
CCN1CCN(S(=O)(=O)c2ccc(Cl)c(C(=O)N(C)Cc3ccc(C(C)(C)C)cc3)c2)CC1 | 10 | . | 3 | 59* | . | . | 45*
O=C(NCCc1cccc(Cl)c1)c1ccc(Cl)c([N+](=O)[O-])c1 | 4 | . | 3 | 72* | . | 4 | 50*
